Screening results (PubChem)
NALP1 yeast inh: blocks the NALP1 inflammasome reconstituted in yeast; S. cerevisiae NALP1/ASC/caspase-1 growth, X-gal OD620, 72 h; actives 0.61% (n = 280,000); inhibition, % at 10 µM; AID 2071; in the data active = inhibition mostly above about 24%, no sharp cut-off; inactive = mostly below about 32%
SUMO HTRF inh: SUMOylation inhibition; actives 0.36% (n = 290,000); P63279; HTRF SUMOylation assay, SAE1/SAE2 + UBC9, in vitro; inhibition, % at 35 µM; AID 2006; in the data active = inhibition above about 50%, passing the limit was not always enough
Target sequence (P63279 whole entry, looked up): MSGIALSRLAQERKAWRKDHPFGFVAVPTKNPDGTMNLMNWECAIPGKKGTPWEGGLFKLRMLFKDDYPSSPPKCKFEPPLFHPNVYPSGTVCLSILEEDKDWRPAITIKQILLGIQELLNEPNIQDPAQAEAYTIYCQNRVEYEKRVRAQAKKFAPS
SUMO Mot1 rescue: blocks SUMOylation pathway, rescuing yeast Mot1-301 growth | actives 1% (n = 320,000) | AID 2716 | S. cerevisiae Mot1-301 growth rescue, ATP luminescence, 38.5C; percent above DMSO median, 100 means doubled | growth rescue, % at 18.8 µM;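 active = every valid replicate shows activation above 250% relative to neutral control wells; inactive = the rest, any valid replicate at or below 250%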;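 also: OY570 slx delta 5 strain wells were the positive control but not used for scaling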
VIM-2 inhibitor: inhibitors of Pseudomonas aeruginosa VIM-2 metallo-beta-lactamase. purified VIM-2, nitrocefin hydrolysis, epi-absorbance fluorescence. inhibition, % at 5.6 µM. actives 0.89% (n = 290,000);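 active = inhibition above the mean of all tested compounds plus 3 SD, cutoff set per screening run, cut at about 7.5% in these data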;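 also: red hydrolysis product quenches plate fluorescence so inhibitors raise well fluorescence; 0% = enzyme with DMSO and 100% = DMSO without enzyme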
IMP-1 inhibitor: blocks Pseudomonas aeruginosa IMP-1 metallo-beta-lactamase; actives 0.45% (n = 290,000); inhibition, % at 5.6 µM; AID 1556; purified IMP-1, nitrocefin hydrolysis, epi-absorbance fluorescence;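 active = inhibition above the mean plus 3 SD of all compounds in the same screening run, cut at about 4.5% in these data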;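 also: 0% = IMP-1 with DMSO and 100% = DMSO wells lacking enzyme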
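assay system = purified recombinant IMP-1 metallo-beta-lactamase enzyme | schedule = 15 min preincubation plus 25 min reaction at 25 °C | signal = Epi-absorbance fluorescence, 480 nm excitation, 530 nm emission | read-out basis = percent inhibition from optical density relative to buffer-blank wells | controls = IMP-1 with DMSO as 0%, enzyme-free DMSO as 100%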
DNA FID counter: counter-screen for HCV NS3 helicase inhibitors: DNA intercalator displacement. DNA fluorescent intercalator displacement, fluorescence. actives 0.17% (n = 290,000). inhibition, % at 7.9 µM; in the data active = inhibition above about 37%;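 also: 0% = vehicle and 100% = reference compound; higher means more ethidium bromide displaced from hairpin DNA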
The depositor's hits bear a star; . = not tested or not shown; + = active, no number; ! = not active in a repeat. Sampled rows, rich in hits. Any-hit rate of the full collection: about 2.9%.

SMILES	NALP1 yeast inh	SUMO HTRF inh	SUMO Mot1 rescue	VIM-2 inhibitor	IMP-1 inhibitor	DNA FID counter
Cc1c2ccncc2c(C)c2c1[nH]c1ccccc12	95*	-6	15	2	-6	54*
Cc1ccccc1-n1c(O)c(C=Nc2ccc(N(C)C)cc2)c(=O)[nH]c1=O	6	-14	156	0	-6	-20
O=c1c(/C=N/N2CCOCC2)c(O)n(-c2ccccc2)c(=S)n1-c1ccccc1	6	1	7	-2	3	-11
Cc1ccccc1-n1c(/C=C/c2ccccn2)nc2ccccc2c1=O	-5	21	-5	-2	-2	-31
N#C/C(=C(/O)c1ccc(S(=O)(=O)N(CCCl)CCCl)cc1)c1nc2ccccc2[nH]1	.	53*	-4	-2	-3	-4
COc1ccc(CC2(CCc3ccncc3)C(=O)NC(=O)NC2=O)c(OC)c1	21	-3	281*	-3	-1	-9
CC(C)c1ccc(-n2c(O)c(/C=N/NC(=O)c3ccccc3O)c(=O)[nH]c2=S)cc1	-3	66*	11	-2	-1	-30
CCCCN(Cc1ccccc1)C1CCN(CCc2ccccc2)CC1	48*	-7	21	-4	-2	11
CS(=O)(=O)Nc1ccc(Cc2noc(-c3ccc4[nH]cc(CCN)c4c3)n2)cc1	-5	16	4	29*	0	15
CCCC(CCC)C(=O)OC[N+](C)(C)CCOC(=O)C(O)(c1ccccc1)C1CCCC1 (centres undefined)	28*	24	-22	-2	-4	41*
O=c1[nH]c(=S)n(-c2ccccc2F)c(O)c1C=Nc1ccc(N2CCOCC2)cc1	9	26	+	-4	-3	-18
CCCCn1c(O)c(C(C)=NCCN2CCOCC2)c(=O)[nH]c1=O	11	19	.	-4	0	0
O=c1c2ccccc2[nH]c(=S)n1-c1ccc(Br)cc1	33*	10	-5	-4	-3	-5
Fc1c(F)c(F)c(N2CCNCC2)c(F)c1F	-9	6	12	-1	-2	2
COC(=O)C1=C(c2ccccc2OCc2ccccc2)C[C@@H]2CC[C@H]1N2C(=O)NCCc1ccc(F)cc1	.	.	33	.	.	.
O=C(N/N=C/c1c(O)n(C2CCCCC2)c(=S)[nH]c1=O)c1ccccc1O	-1	.	-5	-6	-2	-15
COc1cc(/C=C/c2nc3ccccc3c(=O)n2-c2cccc(O)c2)ccc1O	.	51*	.	-1	-2	-20
Cc1cccc(N=Cc2c(O)n(-c3ccccc3C)c(=O)[nH]c2=O)c1	-10	-5	280*	-1	-3	-15
CCC(Oc1cc(Cl)ccc1Cl)C(=O)N1CCC2(CC1)OCCO2 (centres undefined)	4	1	-1	0	-3	-35
O=c1[nH]c(=S)n(C2CC2)c(O)c1/C=N/Nc1ccccc1	28	8	282*	-3	-3	-4
O=[N+]([O-])c1ccc(N2CCCCCC2)c2ncccc12	8	24	-4	1	-1	3
c1ccc(CCN2CCC(N3CCN(c4ccccc4)CC3)CC2)cc1	19	-5	23	-4	-3	3
Clc1ccc2c(c1)C(c1ccccc1Cl)=NCc1nnc(N3CCN(CCOc4ccccc4)CC3)n1-2	-1	-9	346*	-2	-3	-30
CCCCn1c(O)c(C(CC)=NCCN2CCOCC2)c(=O)[nH]c1=O	44*	16	-10	-3	-4	-4
Nc1ncn[nH]1	.	.	147	.	.	.
SMILES	NALP1 yeast inh	SUMO HTRF inh	SUMO Mot1 rescue	VIM-2 inhibitor	IMP-1 inhibitor	DNA FID counter
CC(=O)O[C@H]1CC[C@@]2(C)C(=CC[C@@H]3[C@@H]2CC[C@]2(C)C(=O)CC[C@@H]32)C1	.	.	483*	.	.	.
CCN(CC)P(=S)(c1c(C)nc2ccccn12)c1c(C)nc2ccccn12	-16	10	-21	0	-1	-37
Cn1c(O)c(/C=C/C=Nc2ccccc2)c(=O)n(C)c1=S	20	8	-1	5	6.1*	-1
C=CCn1c(O)c(/C(C)=N/NC(=S)Nc2ccccc2)c(=O)[nH]c1=O	.	-3	11	4	0	-13
O=C1NC(=O)C(=Cc2cc3c(cc2[N+](=O)[O-])OCO3)C(=O)N1	1	99*	-8	0	-3	0
CC(C)(C)C(=O)OC[N+](C)(C)CCOC(=O)C(O)(c1ccccc1)C1CCCC1 (centres undefined)	-2	-8	-2	-4	0	11
CN(C)C(=S)SSC(=S)N(C)C	64*	-10	-12	-2	-5	-1
C[n+]1c(-c2ccccc2)c2cc(N)ccc2c2ccc(N)cc21	13	101*	116	0	0	38*
Cn1c(O)c(/C=N/N2CCOCC2)c(=O)n(-c2ccccc2)c1=S	37*	16	2	-1	-1	-9
CN1C2CCC1/C(=C/c1ccccn1)C(=O)/C2=C\c1ccccn1	101*	4	-50	-4	-1	-4
O=[N+]([O-])c1ccc(N2CCCC(C(F)(F)F)C2)c2ccncc12 (centres undefined)	10	-3	27	-2	-5	-19
CC1CCCC(C)N1/N=C/c1c[nH]c2ccc(Br)cc12 (centres undefined)	65*	-10	-12	0	-2	2
CC1(C)C2CC=C(CN3CCOCC3)C1C2 (centres undefined)	9	-15	0	-2	-3	91*
c1ccc2c(c1)[nH]c1cnccc12	32	11	-11	-3	-5	1
C=CCn1c(O)c(/C(CC)=N/NC(=S)Nc2ccccc2)c(=O)[nH]c1=O	-6	35	102	8.9*	-2	-16
Cc1nn(Cc2ccccc2)c(C)c1C(=O)O	-2	7	-13	-3	-5	-2
Cc1cccc(N2C(=O)NC(=O)/C(=C/c3cc4c(cc3[N+](=O)[O-])OCO4)C2=O)c1	-16	48	-6	0	1	-12
NCCc1c[nH]c2ccc(F)cc12	18	-18	0	0	-2	6
O=[N+]([O-])c1ccc(C2[C@H]3C(c4ccccc4)=NC4(CCCCC4)N23)cc1 (some centres undefined)	20	-9	4	-4	-3	-3
COC(=O)C1=C(c2ccc(F)cc2OCc2ccccc2)C[C@@H]2CC[C@H]1N2C(=O)NCc1ccc2c(c1)OCO2	.	.	1	.	.	.
Cc1cc2c(C(C)C)c(O)c(O)c(C=O)c2c(O)c1-c1c(C)cc2c(C(C)C)c(O)c(O)c(C=O)c2c1O	-2	95*	.	10*	14*!	31
O=c1[nH]c(=O)n(Cc2ccc(F)cc2)c(O)c1/C=N/Nc1ccccc1	.	-4	133	-3	-3	-18
CC1=C2[C@@H]3OC(=O)[C@H](C)C3CC[C@@]2(C)C=CC1=O (some centres undefined)	7	2	119	-3	-2	-1
